Tests used:
[1] = molecular target: Platelet-derived growth factor receptor alpha (Homo sapiens, UniProt P16234); assay: Inhibition of PDGFR alpha phosphorylation in G292 cell; type: functional, cell-based
Procedure, shortened: (§1)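 Cell-based ELISA on intact cells: PDGFR-α in G292 cells, c-kit in M07e cells, both quiesced in 0.1% FBS medium. Serial compound concentrations were added for 1 h at 37 °C, then 50 ng/mL PDGF-AA (G292) or SCF (M07e) was added. Lysates were captured on anti-phosphotyrosine (PY-20) plates overnight at 4 °C. Detection used anti-PDGFR-α or anti-c-kit plus HRP, read at A450. IC50 is the mean of two tests.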

[2] = molecular target: Mast/stem cell growth factor receptor Kit (Homo sapiens, UniProt P10721); assay: Inhibition of c-kit receptor phosphorylation in M07e cell; type: functional, cell-based; procedure, shortened: as §1
Sequence of Mast/stem cell growth factor receptor Kit (P10721 whole entry): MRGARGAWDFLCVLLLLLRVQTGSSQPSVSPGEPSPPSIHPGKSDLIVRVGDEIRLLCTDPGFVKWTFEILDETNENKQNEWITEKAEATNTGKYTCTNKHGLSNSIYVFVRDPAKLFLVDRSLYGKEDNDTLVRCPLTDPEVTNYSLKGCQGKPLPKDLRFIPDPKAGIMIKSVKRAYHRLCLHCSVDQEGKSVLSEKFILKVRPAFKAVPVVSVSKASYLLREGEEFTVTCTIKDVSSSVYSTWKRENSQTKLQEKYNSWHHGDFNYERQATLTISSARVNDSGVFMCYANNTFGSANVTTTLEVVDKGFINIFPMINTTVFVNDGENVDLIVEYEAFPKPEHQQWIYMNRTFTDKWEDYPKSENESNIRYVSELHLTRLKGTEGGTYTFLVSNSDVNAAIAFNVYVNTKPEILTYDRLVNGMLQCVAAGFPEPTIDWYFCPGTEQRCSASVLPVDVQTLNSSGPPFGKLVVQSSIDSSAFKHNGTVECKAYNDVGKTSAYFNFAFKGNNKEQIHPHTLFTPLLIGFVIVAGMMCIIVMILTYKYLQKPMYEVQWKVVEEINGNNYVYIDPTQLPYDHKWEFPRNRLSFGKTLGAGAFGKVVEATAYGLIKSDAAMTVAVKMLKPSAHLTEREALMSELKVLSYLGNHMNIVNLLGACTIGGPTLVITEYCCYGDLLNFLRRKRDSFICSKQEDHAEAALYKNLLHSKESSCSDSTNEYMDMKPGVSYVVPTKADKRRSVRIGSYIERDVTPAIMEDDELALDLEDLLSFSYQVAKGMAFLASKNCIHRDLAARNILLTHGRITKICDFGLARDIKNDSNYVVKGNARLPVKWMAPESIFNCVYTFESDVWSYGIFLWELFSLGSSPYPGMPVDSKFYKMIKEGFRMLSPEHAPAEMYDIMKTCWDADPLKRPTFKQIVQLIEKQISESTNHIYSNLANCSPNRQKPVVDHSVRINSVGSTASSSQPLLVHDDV

Sequence of Platelet-derived growth factor receptor alpha (P16234 whole entry): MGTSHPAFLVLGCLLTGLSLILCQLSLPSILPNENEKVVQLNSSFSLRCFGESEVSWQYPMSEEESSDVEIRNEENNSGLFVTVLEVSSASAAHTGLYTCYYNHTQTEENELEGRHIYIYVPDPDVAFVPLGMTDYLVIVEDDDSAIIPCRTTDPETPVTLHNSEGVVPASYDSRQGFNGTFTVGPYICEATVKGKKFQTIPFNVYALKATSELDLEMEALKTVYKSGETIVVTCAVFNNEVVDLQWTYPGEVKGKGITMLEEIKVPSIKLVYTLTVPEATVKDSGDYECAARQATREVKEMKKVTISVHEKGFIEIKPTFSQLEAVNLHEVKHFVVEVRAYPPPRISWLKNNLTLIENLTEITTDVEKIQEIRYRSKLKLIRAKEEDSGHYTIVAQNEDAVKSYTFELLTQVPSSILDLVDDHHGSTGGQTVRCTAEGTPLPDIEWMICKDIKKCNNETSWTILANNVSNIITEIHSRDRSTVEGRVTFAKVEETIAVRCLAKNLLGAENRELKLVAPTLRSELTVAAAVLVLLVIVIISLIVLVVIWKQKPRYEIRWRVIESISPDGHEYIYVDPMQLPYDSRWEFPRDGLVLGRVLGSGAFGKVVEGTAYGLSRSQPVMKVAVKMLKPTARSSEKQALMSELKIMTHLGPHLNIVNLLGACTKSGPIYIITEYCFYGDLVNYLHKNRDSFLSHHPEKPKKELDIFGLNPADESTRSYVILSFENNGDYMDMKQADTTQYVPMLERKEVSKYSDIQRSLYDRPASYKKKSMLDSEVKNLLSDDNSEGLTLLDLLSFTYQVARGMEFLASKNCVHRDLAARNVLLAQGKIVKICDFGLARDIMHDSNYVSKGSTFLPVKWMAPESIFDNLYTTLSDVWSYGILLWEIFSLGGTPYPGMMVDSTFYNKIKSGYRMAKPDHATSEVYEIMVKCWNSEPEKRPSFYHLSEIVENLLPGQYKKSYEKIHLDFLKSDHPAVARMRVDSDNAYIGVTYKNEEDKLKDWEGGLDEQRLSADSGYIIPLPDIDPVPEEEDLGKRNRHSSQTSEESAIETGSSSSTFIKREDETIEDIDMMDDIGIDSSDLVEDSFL

Q: `COc1cc2nccc(Oc3ccc(NC(=S)NC(=O)c4ccccc4Cl)cc3)c2cc1OC` was tested. Which IC50 [1] did it give?
A: Its IC50 is 5 nM.

Q: For `COc1cc2nccc(Oc3ccc(NC(=S)NC(=O)C4CCCCC4)cc3)c2cc1OC`, which IC50 [1] is on record?
A: Its IC50 is 15 nM.

Q: Which results are given for `COc1cc2ncnc(Oc3ccc(NC(=O)NCCC4CCCCC4)cc3)c2cc1OC`?
A: IC50 [1]: 9 nM; IC50 [2]: < 30 nM

Q: With `COc1cc2ncnc(Oc3ccc(NC(=S)NCc4ccccc4)cc3)c2cc1OC` as the compound, how does the IC50 [1] read?
A: The IC50 was 46 nM.

Q: What about the IC50 [2] of the same compound?
A: The IC50 was 303 nM.

Q: What does the source list for `COc1cc2ncnc(Oc3ccc(NC(=O)NC4CCCCC4)cc3)c2cc1OC`?
A: IC50 [1]: 7 nM; IC50 [2]: 27 nM

Q: What does the source list for `COc1cc2nccc(Oc3ccc(NC(=S)NC4CCCCC4)cc3)c2cc1OC`?
A: IC50 [1]: 40 nM; IC50 [2]: 69 nM

Q: Which results are given for `COc1cc2nccc(Oc3ccc(NC(=O)NC4CCCCC4)cc3)c2cc1OC`?
A: IC50 [1]: 12 nM; IC50 [2]: 22 nM

Q: How did the IC50 [1] turn out when `COc1cc2nccc(Oc3ccc(NC(=S)NC(=O)c4ccccc4)cc3)c2cc1OC` was run?
A: Its IC50 is 8 nM.

Q: How did the IC50 [1] turn out when `COc1cc2nccc(Oc3ccc(NC(=O)Oc4ccccc4)cc3)c2cc1OC` was run?
A: Its IC50 is 5 nM.

Q: What does the source list for `COc1cc2ncnc(Oc3ccc(NC(=S)NCC4CCCCC4)cc3)c2cc1OC`?
A: IC50 [1]: 37 nM; IC50 [2]: 153 nM

Q: With `COc1cc2nccc(Oc3ccc(NC(=O)OCCC4CCCCC4)cc3)c2cc1OC` as the compound, how does the IC50 [1] read?
A: Its IC50 is 18 nM.

Q: And the IC50 [2]?
A: Its IC50 is 80 nM.

Q: How did the IC50 [1] turn out when `COc1cc2nccc(Oc3ccc(NC(=O)NCCC4CCCCC4)cc3)c2cc1OC` was run?
A: Its IC50 is 6 nM.

Q: And the IC50 [2]?
A: Its IC50 is less than 30 nM.

— ChEMBL document CHEMBL1146076, “Identification of potent and selective inhibitors of PDGF receptor autophosphorylation” (J Med Chem, 2006)
